How the values were obtained:
Rattus norvegicus [1] = organism: Rattus norvegicus; assay: Radioactivity distribution in muscle of normal fischer rat after injection of anti-[18F]FMACBC after 60 min.; assay type: ADME, organism-based, Muscle tissue; conditions: in vivo, 1 h
In short: (§1)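 Normal male Fischer 344 rats (200–250 g) were anesthetised with ketamine:xylazine i.m. and given about 85 μCi tracer in 0.3 mL sterile water via a tail vein catheter. Groups of four were killed at 5, 30, 60 and 120 min. Selected tissues were weighed and gamma counted with dose standards, decay-corrected, and expressed as mean %ID/g.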

Rattus norvegicus [2] = organism: Rattus norvegicus; assay: Radioactivity distribution in liver of normal fischer rat after injection of anti-[18F]FMACBC after 5 min.; assay type: ADME, organism-based; conditions: in vivo
In short: (§2)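 Male Fischer 344 rats (200–250 g), normal, fed ad libitum, given ~85 μCi of 18F tracer in 0.3 mL sterile water IV through a tail vein catheter. Anesthesia was ketamine:xylazine IM. Groups of four were killed at 5, 30, 60 and 120 min. Tissues were weighed and gamma-counted against dose standards, decay-corrected, and expressed as mean % injected dose per gram.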

Rattus norvegicus [3] = organism: Rattus norvegicus; assay: Radioactivity distribution in bone of tumor-bearing fischer rat after injection of syn-[18F]-FMACBC after 60 min; assay type: ADME, organism-based, Bone element; conditions: in vivo, 1 h
In short: (§3)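 Male Fischer 344 rats carrying intracranial rat 9L gliosarcoma, made by stereotaxic injection of 4 × 10^4 cells 17–19 days before. Awake restrained rats received ~35 μCi of 18F tracer in 0.3 mL sterile water IV by tail vein and were killed at 5, 60 or 120 min, n = 3–5. Tissues were weighed, gamma-counted, decay-corrected and expressed as % injected dose per gram.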

Rattus norvegicus [4] = organism: Rattus norvegicus; assay: Radioactivity distribution in muscle of normal fischer rat after injection of syn-[18F]-FMACBC after 5 min.; assay type: ADME, organism-based, Muscle tissue; conditions: in vivo; in short: as §1
Rattus norvegicus [5] = organism: Rattus norvegicus; assay: Radioactivity distribution in testis of tumor-bearing fischer rat after injection of syn-[18F]-FMACBC after 60 min; assay type: ADME, organism-based; conditions: in vivo, 1 h
In short: (§4)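 Male Fischer 344 rats with intracranial 9L gliosarcoma (4 × 10^4 cells stereotaxically implanted; used 17–19 days after implantation). About 35 μCi tracer in 0.3 mL sterile water was given by tail vein to awake, restrained rats. Rats were killed at 5, 60 or 120 min. Tissues, tumor and contralateral brain were weighed and gamma counted, decay-corrected, and expressed as %ID/g; n = 3–5 per time point.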

Rattus norvegicus [6] = organism: Rattus norvegicus; assay: Radioactivity distribution in brain of tumor-bearing fischer rat after injection of syn-[18F]-FMACBC after 60 min; assay type: ADME, organism-based; conditions: in vivo, 1 h; in short: as §3
Rattus norvegicus [7] = organism: Rattus norvegicus; assay: Radioactivity distribution in muscle of normal fischer rat after injection of syn-[18F]-FMACBC after 30 min.; assay type: ADME, organism-based, Muscle tissue; conditions: in vivo, 0.5 h; in short: as §1
Rattus norvegicus [8] = organism: Rattus norvegicus; assay: Radioactivity distribution in lung of tumor-bearing fischer rat after injection of syn-[18F]-FMACBC after 60 min; assay type: ADME, organism-based; conditions: in vivo, 1 h; in short: as §4
Rattus norvegicus [9] = organism: Rattus norvegicus; assay: Radioactivity distribution in pancreas of normal fischer rat after injection of syn-[18F]-FMACBC after 60 min.; assay type: ADME, organism-based; conditions: in vivo, 1 h; in short: as §1
Rattus norvegicus [10] = organism: Rattus norvegicus; assay: Radioactivity distribution in liver of normal fischer rat after injection of syn-[18F]-FMACBC after 120 min.; assay type: ADME, organism-based; conditions: in vivo, 2 h; in short: as §2
Rattus norvegicus [11] = organism: Rattus norvegicus; assay: Radioactivity distribution in pancreas of tumor-bearing fischer rat after injection of anti-[18F]FMACBC after 5 min; assay type: ADME, organism-based; conditions: in vivo; in short: as §4
Rattus norvegicus [12] = organism: Rattus norvegicus; assay: Radioactivity distribution in kidney of tumor-bearing fischer rat after injection of syn-[18F]-FMACBC after 5 min; assay type: ADME, organism-based; conditions: in vivo; in short: as §3
Rattus norvegicus [13] = organism: Rattus norvegicus; assay: Radioactivity distribution in pancreas of normal fischer rat after injection of anti-[18F]FMACBC after 30 min.; assay type: ADME, organism-based; conditions: in vivo, 0.5 h; in short: as §1
Rattus norvegicus [14] = organism: Rattus norvegicus; assay: Radioactivity distribution in muscle of normal fischer rat after injection of anti-[18F]FMACBC after 5 min.; assay type: ADME, organism-based, Muscle tissue; conditions: in vivo; in short: as §1
Rattus norvegicus [15] = organism: Rattus norvegicus; assay: Radioactivity distribution in testis of normal fischer rat after injection of syn-[18F]-FMACBC after 120 min.; assay type: ADME, organism-based; conditions: in vivo, 2 h; in short: as §1
Rattus norvegicus [16] = organism: Rattus norvegicus; assay: Radioactivity distribution in testis of normal fischer rat after injection of anti-[18F]FMACBC after 5 min.; assay type: ADME, organism-based; conditions: in vivo; in short: as §1
Rattus norvegicus [17] = organism: Rattus norvegicus; assay: Radioactivity distribution in liver of normal fischer rat after injection of anti-[18F]FMACBC after 60 min.; assay type: ADME, organism-based; conditions: in vivo, 1 h; in short: as §2
Rattus norvegicus [18] = organism: Rattus norvegicus; assay: Radioactivity distribution in heart of tumor-bearing fischer rat after injection of syn-[18F]-FMACBC after 60 min; assay type: ADME, organism-based; conditions: in vivo, 1 h; in short: as §3
Rattus norvegicus [19] = organism: Rattus norvegicus; assay: Radioactivity distribution in kidney of normal fischer rat after injection of syn-[18F]-FMACBC after 5 min.; assay type: ADME, organism-based; conditions: in vivo; in short: as §2
Rattus norvegicus [20] = organism: Rattus norvegicus; assay: Radioactivity distribution in muscle of tumor-bearing fischer rat after injection of syn-[18F]-FMACBC after 60 min; assay type: ADME, organism-based, Muscle tissue; conditions: in vivo, 1 h; in short: as §4
Rattus norvegicus [21] = organism: Rattus norvegicus; assay: Radioactivity distribution in spleen of normal fischer rat after injection of anti-[18F]FMACBC after 30 min.; assay type: ADME, organism-based; conditions: in vivo, 0.5 h; in short: as §1
Rattus norvegicus [22] = organism: Rattus norvegicus; assay: Radioactivity distribution in bone of normal fischer rat after injection of syn-[18F]-FMACBC after 120 min.; assay type: ADME, organism-based, Bone element; conditions: in vivo, 2 h; in short: as §2
Rattus norvegicus [23] = organism: Rattus norvegicus; assay: Radioactivity distribution in bone of normal fischer rat after injection of syn-[18F]-FMACBC after 30 min.; assay type: ADME, organism-based, Bone element; conditions: in vivo, 0.5 h; in short: as §2
Rattus norvegicus [24] = organism: Rattus norvegicus; assay: Radioactivity distribution in kidney of normal fischer rat after injection of syn-[18F]-FMACBC after 60 min.; assay type: ADME, organism-based; conditions: in vivo, 1 h; in short: as §2
Rattus norvegicus [25] = organism: Rattus norvegicus; assay: Radioactivity distribution in liver of tumor-bearing fischer rat after injection of syn-[18F]-FMACBC after 5 min; assay type: ADME, organism-based; conditions: in vivo; in short: as §4
Rattus norvegicus [26] = organism: Rattus norvegicus; assay: Radioactivity distribution in lung of tumor-bearing fischer rat after injection of anti-[18F]FMACBC after 60 min; assay type: ADME, organism-based; conditions: in vivo, 1 h; in short: as §4
Rattus norvegicus [27] = organism: Rattus norvegicus; assay: Radioactivity distribution in brain of normal fischer rat after injection of syn-[18F]-FMACBC after 120 min.; assay type: ADME, organism-based; conditions: in vivo, 2 h; in short: as §2
Rattus norvegicus [28] = organism: Rattus norvegicus; assay: Radioactivity distribution in bone of tumor-bearing fischer rat after injection of anti-[18F]FMACBC after 120 min; assay type: ADME, organism-based, Bone element; conditions: in vivo, 2 h; in short: as §3
Rattus norvegicus [29] = organism: Rattus norvegicus; assay: Radioactivity distribution in brain of tumor-bearing fischer rat after injection of anti-[18F]FMACBC after 120 min; assay type: ADME, organism-based; conditions: in vivo, 2 h; in short: as §3
Rattus norvegicus [30] = organism: Rattus norvegicus; assay: Radioactivity distribution in testis of normal fischer rat after injection of anti-[18F]FMACBC after 30 min.; assay type: ADME, organism-based; conditions: in vivo, 0.5 h; in short: as §1
Rattus norvegicus [31] = organism: Rattus norvegicus; assay: Radioactivity distribution in liver of tumor-bearing fischer rat after injection of syn-[18F]-FMACBC after 60 min; assay type: ADME, organism-based; conditions: in vivo, 1 h; in short: as §4
Rattus norvegicus [32] = organism: Rattus norvegicus; assay: Radioactivity distribution in brain of normal fischer rat after injection of syn-[18F]-FMACBC after 5 min.; assay type: ADME, organism-based; conditions: in vivo; in short: as §2
Rattus norvegicus [33] = organism: Rattus norvegicus; assay: Radioactivity distribution in testis of normal fischer rat after injection of syn-[18F]-FMACBC after 30 min.; assay type: ADME, organism-based; conditions: in vivo, 0.5 h; in short: as §1
Rattus norvegicus [34] = organism: Rattus norvegicus; assay: Radioactivity distribution in heart of tumor-bearing fischer rat after injection of anti-[18F]FMACBC after 60 min; assay type: ADME, organism-based; conditions: in vivo, 1 h; in short: as §3
Rattus norvegicus [35] = organism: Rattus norvegicus; assay: Radioactivity distribution in heart of tumor-bearing fischer rat after injection of anti-[18F]FMACBC after 120 min; assay type: ADME, organism-based; conditions: in vivo, 2 h; in short: as §3
Rattus norvegicus [36] = organism: Rattus norvegicus; assay: Radioactivity distribution in muscle of normal fischer rat after injection of syn-[18F]-FMACBC after 120 min.; assay type: ADME, organism-based, Muscle tissue; conditions: in vivo, 2 h; in short: as §1
Rattus norvegicus [37] = organism: Rattus norvegicus; assay: Radioactivity distribution in tumor of tumor-bearing fischer rat after injection of syn-[18F]-FMACBC after 60 min; assay type: ADME, organism-based; conditions: in vivo, 1 h; in short: as §4
Rattus norvegicus [38] = organism: Rattus norvegicus; assay: Radioactivity distribution in brain of normal fischer rat after injection of anti-[18F]FMACBC after 120 min.; assay type: ADME, organism-based; conditions: in vivo, 2 h; in short: as §2
Rattus norvegicus [39] = organism: Rattus norvegicus; assay: Radioactivity distribution in lung of normal fischer rat after injection of anti-[18F]FMACBC after 60 min.; assay type: ADME, organism-based; conditions: in vivo, 1 h; in short: as §1
Rattus norvegicus [40] = organism: Rattus norvegicus; assay: Radioactivity distribution in pancreas of normal fischer rat after injection of anti-[18F]FMACBC after 60 min.; assay type: ADME, organism-based; conditions: in vivo, 1 h; in short: as §1
Rattus norvegicus [41] = organism: Rattus norvegicus; assay: Radioactivity distribution in tumor of tumor-bearing fischer rat after injection of syn-[18F]-FMACBC after 5 min; assay type: ADME, organism-based; conditions: in vivo; in short: as §4

## N[C@]1(C(=O)O)C[C@@H](CF)C1
Rattus norvegicus [1]
  ID/g: 0.61%
Rattus norvegicus [2]
  ID/g: 0.81%
Rattus norvegicus [3]
  ID/g: 0.12%
Rattus norvegicus [4]
  ID/g: 0.46%
Rattus norvegicus [5]
  ID/g: 0.22%
Rattus norvegicus [6]
  ID/g: 0.23%
Rattus norvegicus [7]
  ID/g: 0.58%
Rattus norvegicus [8]
  ID/g: 0.31%
Rattus norvegicus [9]
  ID/g: 3.13%
Rattus norvegicus [10]
  ID/g: 0.52%
Rattus norvegicus [11]
  ID/g: 3.26%
Rattus norvegicus [12]
  ID/g: 0.59%
Rattus norvegicus [13]
  ID/g: 4.13%
Rattus norvegicus [14]
  ID/g: 0.46%
Rattus norvegicus [15]
  ID/g: 0.22%
Rattus norvegicus [16]
  ID/g: 0.24%
Rattus norvegicus [17]
  ID/g: 0.47%
Rattus norvegicus [18]
  ID/g: 0.44%
Rattus norvegicus [19]
  ID/g: 0.57%
Rattus norvegicus [20]
  ID/g: 0.54%
Rattus norvegicus [21]
  ID/g: 0.63%
Rattus norvegicus [22]
  ID/g: 0.32%
Rattus norvegicus [23]
  ID/g: 0.32%
Rattus norvegicus [24]
  ID/g: 0.45%
Rattus norvegicus [25]
  ID/g: 0.64%
Rattus norvegicus [26]
  ID/g: 0.38%
Rattus norvegicus [27]
  ID/g: 0.21%
Rattus norvegicus [28]
  ID/g: 0.19%
Rattus norvegicus [29]
  ID/g: 0.28%
Rattus norvegicus [30]
  ID/g: 0.25%
Rattus norvegicus [31]
  ID/g: 0.33%
Rattus norvegicus [32]
  ID/g: 0.26%
Rattus norvegicus [33]
  ID/g: 0.29%
Rattus norvegicus [34]
  ID/g: 0.63%
Rattus norvegicus [35]
  ID/g: 0.52%
Rattus norvegicus [36]
  ID/g: 0.6%
Rattus norvegicus [37]
  ID/g: 1.59%
Rattus norvegicus [38]
  ID/g: 0.25%
Rattus norvegicus [39]
  ID/g: 0.41%
Rattus norvegicus [40]
  ID/g: 3.83%
Rattus norvegicus [41]
  ID/g: 1.16%

Reference: ChEMBL document CHEMBL1136049, “Synthesis of syn- and anti-1-amino-3-[18F]fluoromethyl-cyclobutane-1-carboxylic acid (FMACBC), potential PET ligands for tumor detection” (J Med Chem, 2002)
